Measured values reported in publication PMC4659844 (Clinical Drug Investigation, 2015).
Where two headings read alike, the source gives them in different places.

Tests used:
cytochrome P450 (CYP) = conditions: background statement, no reference given; cited from earlier work
[1] = assay type: in vivo, human; conditions: for percentage of total exposure (AUC0–∞) after 7 days / percentage of total exposure (AUC0–∞) after 14 days: based on mean partial AUCs
QTc = conditions: cited from earlier work
[2] = system: healthy Japanese subjects; assay: Safety and tolerability; assay type: in vivo, human
Outline: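 Double-blind, placebo-controlled single 30-min IV infusion (300 ml, in 5 % dextrose with sterile water) of test compound or placebo. Groups: 500 mg, 5 active/1 placebo; 1000 mg, 10 active/2 placebo. Safety was assessed by physical examination, chemistry, hematology, urinalysis, heart rate, blood pressure, respiratory rate, oral temperature, and monitoring of concomitant medications and adverse events, queried on all study days with non-leading questions.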

[3] = cited from earlier work
[4] = 500 mg and 1000 mg single IV infusion, range of the two dose means
[5] = 500 mg single IV infusion, healthy Japanese subjects, range of subjects, n = 5
[6] = 1000 mg single IV infusion, healthy Japanese subjects, range of subjects, n = 10

CN[C@H]1C(=O)N[C@@H]2Cc3ccc(cc3)Oc3cc4cc(c3O[C@@H]3O[C@H](C(=O)O)[C@@H](O)[C@H](O)[C@H]3NC(=O)CCCCCCCCC(C)C)Oc3ccc(cc3Cl)[C@@H](O)[C@@H]3NC(=O)[C@H](NC(=O)[C@@H]4NC(=O)[C@@H](NC2=O)c2cc(cc(O)c2Cl)Oc2cc1ccc2O)c1ccc(O)c(c1)-c1c(O[C@H]2O[C@H](CO)[C@@H](O)[C@H](O)[C@@H]2O)cc(O)cc1[C@@H](C(=O)NCCCN(C)C)NC3=O [Dalbavancin]
CYP oxidative metabolism (cytochrome P450 (CYP)): does not undergo cytochrome P450 (CYP) oxidative metabolism | substrate, inhibitor or inducer of CYP isozymes (cytochrome P450 (CYP)): is not a substrate, inhibitor or inducer of any known CYP-isozyme | mean CL across two dose concentrations [1, 4]: 40.5 to 42.2 mL/h | mean Vd across two dose concentrations [1, 4]: 11,301 to 12,182 ml | percentage of total exposure (AUC0–∞) after 7 days ([1]; 500 mg single IV infusion): approximately 47% | percentage of total exposure (AUC0–∞) after 14 days ([1]; 500 mg single IV infusion): ~70% | mean AUC%extrap (percentage of AUC0–∞ obtained by extrapolation) ([1]; 500 mg single IV infusion, healthy Japanese subjects): 9.83% | Vd, range [1, 5]: 11,412–14,205 ml | terminal phase t1/2, range [1, 5]: 182 to 240 h | percentage of total exposure (AUC0–∞) after 7 days ([1]; 1000 mg single IV infusion): approximately 49% | percentage of total exposure (AUC0–∞) after 14 days ([1]; 1000 mg single IV infusion): ~73% | mean AUC%extrap (percentage of AUC0–∞ obtained by extrapolation) ([1]; 1000 mg single IV infusion, healthy Japanese subjects): 8.34% | CL, range [1, 6]: 34.8 to 45.8 mL/h | Vd, range [1, 6]: 8999–13,691 ml | terminal phase t1/2, range [1, 6]: 162 to 220 h | QTc prolongation (QTc): no evidence of QTc prolongation | tolerability ([2]; 500 mg and 1000 mg as single 30-min infusions, healthy Japanese subjects): well tolerated | serious adverse events, deaths, discontinuations due to a TEAE ([2]; 500 mg and 1000 mg single IV infusion, healthy Japanese subjects): no serious adverse event occurred | investigator-assessed relation of dizziness to study medication ([2]; 500 mg dose group): unlikely to be related | investigator-assessed relation of dyspepsia to study medication ([2]; 500 mg dose group): not related | investigator-assessed relation of rash and diarrhea to study medication ([2]; 1000 mg dose group): possibly related | subjects with at least one TEAE, percentage ([2]; Dalbavancin 500 mg single IV infusion, N = 5): 40% | subjects with at least one TEAE, percentage ([2]; Dalbavancin 1000 mg single IV infusion, N = 10): 30% | clinical laboratory values (chemistry, hematology, urinalysis) ([2]; any dose group, change from baseline): No clinically relevant, abnormal laboratory values were reported | intensity of TEAEs ([2]; subjects receiving dalbavancin in both dose groups (500 mg, 1000 mg)): mild intensity | terminal half-life (t1/2) [3]: 2 weeks | terminal t1/2 ([3]; studies with follow-up periods as long as 70 days): ≤ 372 h
